Assay results as given in paper PMC10870114 (Clinical Cancer Research, 2023).

Columns and labels:
[1] = tested on: locally advanced rectal cancer; assay: Neoadjuvant rectal; type: in vivo, human; details: for NAR score, median: patients who underwent surgery
In short: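 Patients without clinical complete response were to have surgery 9.5±2 weeks after CRT completion. On the resected tissue, tumour regression was graded by the modified Ryan scheme, from 0 (complete response) to 3 (poor or no response). The NAR score was calculated only for operated patients, with lower scores denoting better prognosis.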

[2] = tested on: patients with locally advanced rectal cancer; assay: Late toxicities and deaths after the on-treatment period; type: in vivo, human
DNA-PK = DNA-PK (Homo sapiens, UniProt P78527); assay: pDNA-PK/tDNA-PK ratio in bleomycin-stimulated PBMCs, pre- and post-dosing; details: PBMCs stimulated with bleomycin ex vivo; evidence of target engagement
[3] = tested on: patients with locally advanced rectal cancer; assay: Dose-limiting toxicities; type: in vivo, human
[4] = tested on: patients with locally advanced head and neck cancer; details: NCT02516813; cited from earlier work
[5] = tested on: patients with advanced solid tumors; details: cited from earlier work

Question: For `COc1ccc([C@@H](O)c2cc(-c3ncnc4cc(N5CCOCC5)ccc34)c(F)cc2Cl)nn1` [Peposertib], which “NAR score, median” value ([1]; 100-mg dose cohort) is on record?
Answer: 9.4

Question: And the “NAR score, median” value ([1]; 150-mg dose cohort)?
Answer: 13.8

Question: What about the “NAR score, median” value ([1]; 250-mg dose cohort) of the same molecule?
Answer: 15.0

Question: What about the “Patients with a Ryan score of 1” value ([1]; one each in the 100-mg and 150-mg cohorts) of the same molecule?
Answer: two patients

Question: And the “Dose dependence of late toxicities” value ([2]; across the peposertib dose range)?
Answer: no discernible indication of a dose-dependent effect

Question: And the “Late toxicities: anemia” value ([2]; all cohorts)?
Answer: 3 n

Question: And the “Patients with late toxicities” value ([2]; all cohorts, 18 patients, data cutoff March 22, 2022)?
Answer: 94.7%

Question: And the “Grade ≥3 late toxicities” value ([2]; all cohorts, at data cutoff)?
Answer: 11 patients

Question: What about the “Late toxicities: proctitis” value ([2]; all cohorts, n = 3) of the same molecule?
Answer: 15.8%

Question: What about the “Late toxicities: gastrointestinal disorders” value ([2]; all cohorts, n = 12) of the same molecule?
Answer: 63.2%

Question: What about the “Patients who died during the study” value ([2]; all considered unrelated to study treatment, not treatment-emergent) of the same molecule?
Answer: Three

Question: What about the “Peposertib dose at which inhibition of DNA-PK autophosphorylation was observed” value (DNA-PK) of the same molecule?
Answer: ≥ 150 mg

Question: And the DLT reported overall ([3]; all dose cohorts)?
Answer: five

Question: And the “Peposertib dose considered tolerable in combination with RT and capecitabine” value ([3]; based on the totality of safety data)?
Answer: ≤ 150 mg once daily

Question: What about the “Dose-limiting toxicities, patients with DLT of evaluable patients” value ([3]; peposertib 100 mg once daily + CRT, radiation skin injury and enterocolitis) of the same molecule?
Answer: one out of five

Question: What about the “Dose-limiting toxicities, patients with DLT of evaluable patients” value ([3]; peposertib 250 mg once daily + CRT, two enterocolitis and one proctitis) of the same molecule?
Answer: three out of six

Question: And the “MTD and RP2D” value ([3]; peposertib + capecitabine-based CRT, study enrollment prematurely discontinued)?
Answer: not declared

Question: And the “Safety of combination with RT and full doses of cisplatin” value [4]?
Answer: could not be safely combined

Question: And the “Toxicity of peposertib monotherapy” value [5]?
Answer: no significant toxicity

Question: What about the “Dose recommended for further evaluation” value ([5]; monotherapy) of the same molecule?
Answer: 400 mg twice daily
